Data published in ChEMBL document CHEMBL1140925, “Nuclear factor-kappaB mediated inhibition of cytokine production by imidazoline scaffolds” (J Med Chem, 2009).

Columns and labels:
HeLa [1] = assay: Cell cycle arrest in TNF-alpha-stimulated human HeLa cells transfected with NFkappaB-Luc assessed as accumulation at G2/G1 phase at 10 uM after 8 hrs by propidium iodide-based flow cytometry; format: functional
In short: (§1)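 HeLa NF-κB-luc cells (stable, hygromycin-selected) were treated with vehicle (1% DMSO) or compound at 40–0.2 µM final for 8 h at 37 °C, 5% CO2. Adherent cells were trypsinized, resuspended in PBS/50% FBS, fixed overnight in 70% ice-cold ethanol and washed with cold PBS/10% FBS, then analysed for cell cycle by flow cytometry.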

HeLa [2] = assay: Cell cycle arrest in TNF-alpha-stimulated human HeLa cells transfected with NFkappaB-Luc assessed as accumulation at S phase at 10 uM after 8 hrs by propidium iodide-based flow cytometry; format: functional; in short: as §1
HeLa [3] = assay: Cell cycle arrest in TNF-alpha-stimulated human HeLa cells transfected with NFkappaB-Luc assessed as accumulation at diploid G2 phase at 10 uM after 8 hrs by propidium iodide-based flow cytometry; format: functional; in short: as §1
HeLa [4] = assay: Cell cycle arrest in TNF-alpha-stimulated human HeLa cells transfected with NFkappaB-Luc assessed as accumulation at G2/G1 phase at 20 uM after 8 hrs by propidium iodide-based flow cytometry; format: functional; in short: as §1
HeLa [5] = assay: Cell cycle arrest in human HeLa cells transfected with NFkappaB-Luc assessed as accumulation at S phase at 20 uM after 8 hrs by propidium iodide-based flow cytometry; format: functional; in short: as §1
HeLa [6] = assay: Cell cycle arrest in human HeLa cells transfected with NFkappaB-Luc assessed as accumulation at diploid G2 phase at 20 uM after 8 hrs by propidium iodide-based flow cytometry; format: functional; in short: as §1
HeLa [7] = assay: Cell cycle arrest in human HeLa cells transfected with NFkappaB-Luc assessed as accumulation at diploid stage at 20 uM after 8 hrs by propidium iodide-based flow cytometry; format: functional; in short: as §1
HeLa [8] = assay: Cell cycle arrest in TNF-alpha-stimulated human HeLa cells transfected with NFkappaB-Luc assessed as accumulation at diploid G2 phase at 0.1 uM after 8 hrs by propidium iodide-based flow cytometry; format: functional
HeLa [9] = assay: Cell cycle arrest in TNF-alpha-stimulated human HeLa cells transfected with NFkappaB-Luc assessed as accumulation at G2/G1 phase at 0.1 uM after 8 hrs by propidium iodide-based flow cytometry; format: functional
HeLa [10] = assay: Cell cycle arrest in TNF-alpha-stimulated human HeLa cells transfected with NFkappaB-Luc assessed as accumulation at S phase at 0.05 uM after 8 hrs by propidium iodide-based flow cytometry; format: functional
[11] = Cytotoxicity against human whole blood lymphocytes assessed as survival cell count in millions at 10 uM by trypan blue staining based hemocytometer
[12] = Cytotoxicity against human whole blood lymphocytes assessed as survival cell count in millions at 1 uM by trypan blue staining based hemocytometer
HeLa [13] = assay: Effect on cell cycle arrest in TNF-alpha-stimulated human HeLa cells assessed as cell aggregate level at 20 uM after 8 hrs by propidium iodide-based flow cytometry; format: functional
HeLa [14] = assay: Effect on cell cycle arrest in TNF-alpha-stimulated human HeLa cells assessed as cell debris level at 10 uM after 8 hrs by propidium iodide-based flow cytometry; format: functional
HeLa [15] = assay: Effect on cell cycle arrest in TNF-alpha-stimulated human HeLa cells assessed as cell aggregate level at 10 uM after 8 hrs by propidium iodide-based flow cytometry; format: functional
HeLa [16] = assay: Effect on cell cycle arrest in TNF-alpha-stimulated human HeLa cells assessed as cell debris level at 0.5 uM after 8 hrs by propidium iodide-based flow cytometry; format: functional
HeLa [17] = assay: Cell cycle arrest in TNF-alpha-stimulated human HeLa cells transfected with NFkappaB-Luc assessed as accumulation at diploid stage at 0.1 uM after 8 hrs by propidium iodide-based flow cytometry; format: functional
[18] = Inhibition of TNF-alpha-induced NF-kappaB-mediated transcription expressed in human HeLa cells preincubated for 30 mins before addition of TNFalpha measured after 8 hrs by luciferase reporter gene assay; format: cell-based
In short: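 HeLa/NF-κB-luc cells (5.0 × 10⁵ cells/mL) were grown 24 h, then switched to serum-free DMEM. They were pretreated 30 min at 37 °C with 0.05–20 µM imidazoline (1% DMSO vehicle), then stimulated with 25 ng/mL TNF-α for 8 h. Steady-Glo luminescence was normalized to TNF-α activation, and EC50 was taken from a variable-slope sigmoidal fit. Values are the mean of two independent experiments.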

[19] = Inhibition of TNF-alpha-induced NF-kappaB-mediated transcription expressed in human HeLa cells co-transfected with renilla luciferase-TK gene preincubated for 30 mins before TNFalpha challenge measured after 8 hrs by dual-glo luciferase reporter gene assay; format: cell-based
In short: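 HeLa cells were transiently cotransfected (lipofectamine 2000, 5–6 h) with 6×κB pNF-κB-luc and the pRL-TK Renilla control, then grown 24 h. They were pretreated 30 min with 0.312–20 µM (1% DMSO vehicle), then stimulated with 25 ng/mL TNF-α for 8 h at 37 °C. Dual-Glo firefly signal was normalized to Renilla luminescence.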

Blood [20] = assay: Antiinflammatory activity in human whole blood assessed as inhibition of IL-1-beta-induced TNFalpha production preincubated 2 hrs before addition of IL1-beta measured after 18 hrs by ELISA; format: functional, tissue-based; conditions: Homo sapiens, Blood
In short: (§2)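 Human blood from donors with white count in the normal range, diluted 1:10 in RPMI-1640 with 10% FBS, penicillin and streptomycin. Aliquots were preincubated with vehicle (0.1% DMSO final) or compound at 10, 3, 1, 0.3 or 0.1 µM final for 2 h at 37 °C, 5% CO2. IL-1β (200 U/mL) was then added for 18 h, and plasma was collected and frozen. Cytokine was measured by ELISA.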

Blood [21] = assay: Antiinflammatory activity in human whole blood assessed as inhibition of IL-1-beta-induced IL6 production preincubated 2 hrs before addition of IL1-beta measured after 18 hrs by ELISA; format: functional, tissue-based; in short: as §2
Blood [22] = assay: Antiinflammatory activity in human whole blood assessed as inhibition of IL-1-beta-induced IL6 production after 18 hrs by ELISA; format: functional, tissue-based; in short: as §2
HeLa [23] = assay: Cell cycle arrest in TNF-alpha-stimulated human HeLa cells transfected with NFkappaB-Luc assessed as accumulation at G2/G1 phase at 1 uM after 8 hrs by propidium iodide-based flow cytometry; format: functional
HeLa [24] = assay: Cell cycle arrest in TNF-alpha-stimulated human HeLa cells transfected with NFkappaB-Luc assessed as accumulation at S phase at 1 uM after 8 hrs by propidium iodide-based flow cytometry; format: functional
HeLa [25] = assay: Cell cycle arrest in TNF-alpha-stimulated human HeLa cells transfected with NFkappaB-Luc assessed as accumulation at G2/G1 phase at 5 uM after 8 hrs by propidium iodide-based flow cytometry; format: functional; in short: as §1
HeLa [26] = assay: Cell cycle arrest in TNF-alpha-stimulated human HeLa cells transfected with NFkappaB-Luc assessed as accumulation at S phase at 5 uM after 8 hrs by propidium iodide-based flow cytometry; format: functional; in short: as §1
HeLa [27] = assay: Cell cycle arrest in TNF-alpha-stimulated human HeLa cells transfected with NFkappaB-Luc assessed as accumulation at diploid G2 phase at 5 uM after 8 hrs by propidium iodide-based flow cytometry; format: functional; in short: as §1
HeLa [28] = assay: Cell cycle arrest in TNF-alpha-stimulated human HeLa cells transfected with NFkappaB-Luc assessed as accumulation at diploid G1 phase at 5 uM after 8 hrs by propidium iodide-based flow cytometry; format: functional; in short: as §1

`CCOC(=O)[C@]1(c2ccccc2)N=C(c2ccccc2)N(Cc2ccccc2)[C@@H]1c1ccccc1` (racemic) showed a Ratio (HeLa [1]) of 1.91, an Activity (HeLa [2]) of 16.8% and an Activity (HeLa [3]) of 15.01%. It also gave a Ratio (HeLa [4]) of 1.9, an Activity (HeLa [5]) of 21.48% and an Activity (HeLa [6]) of 13.33%. It also gave an Activity (HeLa [7]) of 100%, an Activity (HeLa [8]) of 14.03% and a Ratio (HeLa [9]) of 1.92. The Activity (HeLa [10]) was 22.8%, the Activity [11] was 1.6 mL⁻¹ and the Activity [12] was 1.2 mL⁻¹. It also gave an Activity (HeLa [13]) of 0%, an Activity (HeLa [14]) of 15.28% and an Activity (HeLa [15]) of 0%. For the same molecule, the Activity (HeLa [16]) was 3.68%, the Activity (HeLa [17]) was 100% and the EC50 [18] was 2.5 µM. The EC50 [19] was 4.67 µM, the IC50 (Blood [20]) was 1.18 µM and the logIC50 (Blood [21]) was 0.07. The EC50 (Blood [22]) was 1.83 µM, the Ratio (HeLa [23]) was 1.91 and the Activity (HeLa [24]) was 22.9%. The Ratio (HeLa [25]) was 1.91, the Activity (HeLa [26]) was 19.8% and the Activity (HeLa [27]) was 13.84%. For the same molecule, the Activity (HeLa [28]) was 66.37%.
